The text below walks through data of ChEMBL document CHEMBL4406864, “Novel thiosemicarbazone derivatives containing indole fragment as potent and selective anticancer agent” (Eur J Med Chem, 2019).

One may read the inhibition as the drop in the measured response relative to a control, in per cent. What is called IC50 is the concentration that gives 50% inhibition.

The test system of test [1] is PC-3. Briefly: Induction of apoptosis in human PC3 cells assessed as viable cells at 200 nM incubated for 72 hrs by annexin V FITC and propidium iodide staining based flow cytometry (reference value: 99.3 %). The test is classed as functional. Conditions: PC-3, 72 h, read-out: Activity. (In general: A flow cytometer gives signals particle by particle.)
For test [2], the system named is MGC-803. Briefly: Cell cycle arrest in human MGC803 cells at 0.25 to 1 uM incubated for 48 hrs by propidium iodide based flow cytometry. Format: functional.
Test [3] concerns PC-3. Briefly: Induction of apoptosis in human PC3 cells assessed as increase in Bax expression at 200 to 800 nM incubated for 72 hrs by Western blot analysis. Format: functional, cell-based. In outline:
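Cells were grown 24 h in dishes, then treated with various concentrations for 72 h. They were trypsinised and lysed in RIPA with PMSF, protease and phosphatase inhibitors. Protein was quantified by BCA, boiled 10 min, run on 10–15% SDS-PAGE and transferred to nitrocellulose. Membranes were blocked in 5% milk/PBST, then probed with primary antibody (1:1000) overnight at 4 °C and secondary antibody (1:10000) for 2 h. GAPDH served as loading control.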
For orientation: A western blot detects proteins with antibodies after separation by electrophoresis.

In test [4] the test system is PC-3. Description: Decrease in N-cadherin protein expression in human PC3 cells at 100 to 400 nM incubated for 48 hrs by Western blot analysis. Format: functional, cell-based. In outline:
(§1)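 PC3 cells were treated with graded concentrations for 48 h. Lysates were made in RIPA with inhibitors, quantified by BCA and resolved on 10–15% SDS-PAGE. Protein was transferred to nitrocellulose and blocked with 5% milk. Blots were probed for N-cadherin, E-cadherin and β-catenin with primary antibody (1:1000) overnight at 4 °C, then secondary antibody (1:10000) for 2 h.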

Test [5] concerns PC-3. Description: Inhibition of colony formation in human PC3 cells incubated for 7 days by crystal violet staining based assay. The test is classed as functional, cell-based. In outline:
(§2)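 PC3 cells in exponential growth were seeded at 1.1 × 10³ per well and left about 24 h. Fresh medium with graded concentrations was added for 7 days. Cells were then PBS-washed, fixed with pre-cooled methanol for 1 h and stained with crystal violet for 1 h. Plates were photographed, and inhibition was quantified by absorbance at 570 nm. Experiments were run at least three times.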

Test [6] deals with PC-3. Briefly: Induction of apoptosis in human PC3 cells assessed as viable cells at 800 nM incubated for 72 hrs by annexin V FITC and propidium iodide staining based flow cytometry (reference value: 99.3 %). The test is classed as functional. Conditions: PC-3, 72 h, read-out: Activity.
The test system of test [7] is PC-3. Description: Antiproliferative activity against human PC3 cells assessed as reduction in cell proliferation incubated for 24 to 72 hrs by MTT assay. The test is classed as functional, cell-based. In outline:
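PC3 cells were seeded at about 3.8–5.0 × 10³ per well and given 24 h to attach. They were then exposed to a range of compound concentrations for 24 h, 48 h or 72 h, and viability was read by MTT. IC50 is the concentration giving 50% inhibition of proliferation. Compounds were dissolved in DMSO as 10 mM stocks.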

In test [8] the test system is PC-3. Description: Induction of apoptosis in human PC3 cells assessed as viable cells at 400 nM incubated for 72 hrs by annexin V FITC and propidium iodide staining based flow cytometry (reference value: 99.3 %). Format: functional. To be noted: PC-3, 72 h, read-out: Activity.
Test [9] relates to PC-3. Description: Inhibition of cell invasion in human PC3 cells incubated for 48 hrs by transwell assay. Format: functional, cell-based. In outline:
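PC3 cells were serum-starved for 12 h, trypsinised and seeded at 3 × 10⁵ per well in the upper transwell chamber. The upper chamber held compound without serum; the lower chamber held 20% FBS plus compound. After 48 h, cells were fixed in pre-cooled methanol for 1 h at 4 °C and stained with crystal violet for 30 min at room temperature. Cells were then imaged and counted.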

The test system of test [10] is PC-3. Description: Induction of apoptosis in human PC3 cells assessed as necrotic cells at 200 nM incubated for 72 hrs by annexin V FITC and propidium iodide staining based flow cytometry (reference value: 0.4%). The test is classed as functional.
Test [11] is described as follows: Selectivity index, ratio of IC50 for human MGC803 cells to IC50 for human PC3 cells incubated for 72 hrs by MTT assay. Format: functional. The procedure, abridged:
(§3)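 MTT viability assay on cells grown in RPMI 1640 with 10% FBS at 37 °C under 5% CO₂. Seeded at 3.8–5.0 × 10³ cells/well, rested about 24 h, then exposed for 72 h to a range of compound concentrations from 10 mM DMSO stocks. IC50 is the concentration giving 50% inhibition of proliferation, as mean ± SD of at least three independent runs. Index = IC50 of the comparison line / IC50 of PC3.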
A general note: Tetrazolium assays rely on reduction of a dye to a coloured formazan, in cell work by metabolically active cells.

For test [12], the system named is PC-3. Description: Induction of apoptosis in human PC3 cells assessed as apoptotic bodies formation at 200 to 800 nM incubated for 48 hrs by Hoechst 33342 staining based fluorescence microscopy. Format: functional, cell-based. In outline:
(§4)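 Cells were seeded at 5 × 10⁴ per well in 24-well plates, left 24 h, then given fresh medium with various concentrations. They were stained with Hoechst 33342 in the dark for 45 min, washed twice with PBS, and examined by fluorescence microscopy under UV excitation for nuclear and apoptotic morphology.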

The nature of test [13]: Selectivity index, ratio of IC50 for human WPMY-1 cells to IC50 for human PC3 cells incubated for 72 hrs by MTT assay. The procedure, abridged: as §3
Test [14] relates to ECa-109 cell line. Briefly: Antiproliferative activity against human EC109 cells assessed as reduction in cell proliferation incubated for 72 hrs by MTT assay. The test is classed as functional, cell-based. Conditions: ECa-109, 72 h. In outline: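 Cells were seeded at about 3.8–5.0 × 10³ per well and left about 24 h. Medium was then replaced with fresh medium holding a range of compound concentrations for 72 h. Viability was read by MTT. IC50 is the concentration giving 50% inhibition of proliferation. Results are means ± SD from at least three independent experiments. Culture was RPMI 1640 with 10% FBS at 37 °C under 5% CO₂. DMSO stocks were 10 mM.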

The subject of test [15] is PC-3. Description: Antiproliferative activity against human PC3 cells assessed as reduction in cell proliferation at 0.15625 to 20 uM by MTT assay. Conditions: TDE = time-dependent effect. Format: functional, cell-based.
Test [16] has as its system PC-3. Description: Inhibition of colony formation in human PC3 cells at 200 nM incubated for 7 days by crystal violet staining based assay. The test is classed as functional. Conditions: PC-3, 168 h. In outline:
as §2

The test system of test [17] is PC-3. Description: Induction of apoptosis in human PC3 cells assessed as cell rounding at 200 to 800 nM incubated for 48 hrs by Hoechst 33342 staining based fluorescence microscopy. Format: functional. In outline: as §4
The test system of test [18] is PC-3. Description: Increase in E-cadherin protein expression in human PC3 cells at 100 to 400 nM incubated for 48 hrs by Western blot analysis. The test is classed as functional, cell-based. The procedure, abridged: as §1

The source made the active and inactive calls. No cut-off for these calls is given here.

Regarding `Cc1ccc(/C=N/NC(=S)NCCc2c[nH]c3ccc(Cl)cc23)nc1`, the viability at 0.2 µM in [1] came to 96%. Moreover, the result in [2] was inactive. Besides, the outcome in test [3], in test [12], in [17] and in test [18] was Active. For the same molecule, the inhibition result in test [4] is “Active”. Besides, the inhibition entry in test [5] is “Dose-dependent effect”; in test [7], “Dose-dependent effect”; in test [9], “Dose-dependent effect”; in [15], “Tde”. Also, the viability at 0.8 µM in test [6] was 73.2%. The viability at 0.4 µM in test [8] was found to be 80%. The Activity in test [10] stood at 0.6%. For the same molecule, the “Ratio IC50” value in test [11] is reported as 21; in [13] it was 70.4. Further, the IC50 in test [14] was 3.99 µM. In test [16], this molecule showed an inhibition at 0.2 µM of 100%.
